Assay results: ChEMBL document CHEMBL3779798, “Novel seleno- and thio-urea derivatives with potent in vitro activities against several cancer cell lines” (Eur J Med Chem, 2016)

Legend:
Format in all cases: functional, cell-based
[1] = test system: RKO; experiment: Anticancer activity against human RKO cells assessed as inhibition of cell growth after 72 hrs by MTT assay
Method in brief: (§1)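 MTT assay at 3,000 cells/well. Cells treated with DMSO or seven concentrations from 0.5 to 50 µM for 24, 48 or 72 h. MTT added 3 h before the end point; formazan dissolved in DMSO and read at 570 and 630 nm. IC50 is the concentration giving 50% growth inhibition. Media: PANC-1, BxPC3 and 1205Lu in DMEM; DU145 and A549 in RPMI 1640; HT29, HCT116 and RKO in McCoy's 5A, all with 10% FBS and pen/strep, at 37 °C and 5% CO2.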

[2] = test system: RKO; experiment: Anticancer activity against human RKO cells assessed as inhibition of cell growth after 48 hrs by MTT assay; method in brief: as §1
[3] = test system: HT-29; experiment: Anticancer activity against human HT-29 cells assessed as inhibition of cell growth after 48 hrs by MTT assay; conditions: HT-29, 48 h; method in brief: as §1
[4] = test system: HT-29; experiment: Anticancer activity against human HT-29 cells assessed as inhibition of cell growth after 72 hrs by MTT assay; conditions: HT-29, 72 h; method in brief: as §1
[5] = Anticancer activity against human HCT116 cells assessed as inhibition of cell growth after 48 hrs by MTT assay; conditions: HCT-116, 48 h; method in brief: as §1
[6] = Anticancer activity against human HCT116 cells assessed as inhibition of cell growth after 24 hrs by MTT assay; conditions: HCT-116, 24 h; method in brief: as §1
[7] = Anticancer activity against human HCT116 cells assessed as inhibition of cell growth after 72 hrs by MTT assay; conditions: HCT-116, 72 h; method in brief: as §1
[8] = test system: HT-29; experiment: Anticancer activity against human HT-29 cells assessed as inhibition of cell growth after 24 hrs by MTT assay; conditions: HT-29, 24 h; method in brief: as §1
[9] = test system: RKO; experiment: Anticancer activity against human RKO cells assessed as inhibition of cell growth after 24 hrs by MTT assay; method in brief: as §1
[10] = Anticancer activity against human PANC1 cells assessed as inhibition of cell growth after 24 hrs by MTT assay; conditions: PANC-1, 24 h; method in brief: as §1
[11] = Anticancer activity against human BxPC3 cells assessed as inhibition of cell growth after 24 hrs by MTT assay; conditions: BXPC-3, 24 h; method in brief: as §1
[12] = Anticancer activity against human BxPC3 cells assessed as inhibition of cell growth after 72 hrs by MTT assay; conditions: BXPC-3, 72 h; method in brief: as §1
[13] = Anticancer activity against human DU145 cells assessed as inhibition of cell growth after 48 hrs by MTT assay; conditions: DU-145, 48 h; method in brief: as §1
[14] = Anticancer activity against human PANC1 cells assessed as inhibition of cell growth after 72 hrs by MTT assay; conditions: PANC-1, 72 h; method in brief: as §1
[15] = Anticancer activity against human 1205 Lu cells assessed as inhibition of cell growth after 72 hrs by MTT assay; method in brief: as §1
[16] = Anticancer activity against human DU145 cells assessed as inhibition of cell growth after 72 hrs by MTT assay; conditions: DU-145, 72 h; method in brief: as §1
[17] = test system: A549; experiment: Anticancer activity against human A549 cells assessed as inhibition of cell growth after 24 hrs by MTT assay; conditions: A549, 24 h; method in brief: as §1
[18] = test system: A549; experiment: Anticancer activity against human A549 cells assessed as inhibition of cell growth after 72 hrs by MTT assay; conditions: A549, 72 h; method in brief: as §1
[19] = Anticancer activity against human PANC1 cells assessed as inhibition of cell growth after 48 hrs by MTT assay; conditions: PANC-1, 48 h; method in brief: as §1
[20] = test system: A549; experiment: Anticancer activity against human A549 cells assessed as inhibition of cell growth after 48 hrs by MTT assay; conditions: A549, 48 h; method in brief: as §1
[21] = Anticancer activity against human 1205 Lu cells assessed as inhibition of cell growth after 48 hrs by MTT assay; method in brief: as §1
[22] = Anticancer activity against human DU145 cells assessed as inhibition of cell growth after 24 hrs by MTT assay; conditions: DU-145, 24 h; method in brief: as §1
[23] = Anticancer activity against human 1205 Lu cells assessed as inhibition of cell growth after 24 hrs by MTT assay; method in brief: as §1
[24] = Anticancer activity against human BxPC3 cells assessed as inhibition of cell growth after 48 hrs by MTT assay; conditions: BXPC-3, 48 h; method in brief: as §1

Row | SMILES | IC50 [1] [µM] | IC50 [2] [µM] | IC50 [3] [µM] | IC50 [4] [µM] | IC50 [5] [µM] | IC50 [6] [µM] | IC50 [7] [µM] | IC50 [8] [µM] | IC50 [9] [µM] | IC50 [10] [µM] | IC50 [11] [µM] | IC50 [12] [µM] | IC50 [13] [µM] | IC50 [14] [µM] | IC50 [15] [µM] | IC50 [16] [µM] | IC50 [17] [µM] | IC50 [18] [µM] | IC50 [19] [µM] | IC50 [20] [µM] | further results
1 | O=c1[nH]cc(F)c(=O)[nH]1 [FLUOROURACIL] | 6.8 | 41.1 | 25 | 6.3 | > 50 | > 50 | 27.8 | > 50 | > 50 |  |  |  |  |  |  |  |  |  |  |  | 
2 | COc1cc2oc(=O)cc(C[Se]C(=N)N)c2cc1OC |  |  |  |  | 8.9 | 26.7 | 6.6 |  |  | 20.6 | > 50 | 6.6 | 8.4 | 10 | 1.9 | 6.8 | 15.7 | 4.5 | 19.4 | 5.2 | IC50 [21]: 4.4 µM; IC50 [22]: 11.4 µM; IC50 [23]: 21 µM; IC50 [24]: > 50 µM
3 | N=C(N)SCc1ccc2c(c1)C(=O)c1ccccc1C2=O | 21 | 20.4 | 8.1 | 7.4 | 10.7 | 20.2 | 10.3 | 17 | 28.9 | 7.6 | 4.1 | 7.9 | 22.9 | 6.8 | 6.3 | 31.2 | 9.7 | 7.6 | 7.4 | 8.7 | IC50 [21]: 8.5 µM; IC50 [22]: 29.8 µM; IC50 [23]: 9.4 µM; IC50 [24]: 9 µM
